Not all results are given here.
Apaf1 activ: activators of human Apaf-1 apoptosome, primary screen, biochemical, DEVD-Rh110 fluorescence, uHTS. Apoptotic protease-activating factor 1 (Homo sapiens), O14727. Apaf-1 apoptosome caspase-3 activation; active compounds read low. activity change, negative = activation, % at 20 µM. 330,000 compounds, 0.31% hits;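 active means activity change at or below -40% at 20 µM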
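Material: reconstituted apoptosome of Apaf-1, cytochrome c, caspase-9, procaspase-3; times: 30 min preincubation, 50 min reaction, room temperature; measured by: fluorescence, 540 nm emission, 480 nm excitation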
Rh110 act interf: Rh110 fluorescence interference by putative Apaf-1 activators, confirmation, artefact control for Apaf-1 activator project, biochemical, 20 µM | shares compounds with Apaf1 activ | quenched caspase reaction, Ex480/Em540 | fluorescence interference (activity change), % at 20 µM, hits read low | 980 tested, under 10 active;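 active means mean activity change at or below -40% when tested at 20 µM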
Apaf-1 act conf: Apaf-1 activators, single-dose retest, confirmation, biochemical, fluorescence, DEVD-Rh110, 20 µM | shares compounds with Apaf1 activ | reconstituted apoptosome caspase-3 activity; active compounds read low | activity change, negative = activation, % at 20 µM | 980 compounds, 5% hits | AID 504617, 2011;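 active means mean activity change at or below -40%, meaning activation of 40% or more, at 20 µM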
* = called active by the depositor.

SMILES	Apaf1 activ	others
COCCOC(=O)c1c(N)n(Cc2ccccc2)c2nc3ccccc3nc12	82.6
COC(=O)c1nc(-c2ccc3c(n2)C(=O)C(N)=C(OC)C3=O)c(N)c(-c2ccc(OC)c(OC)c2O)c1C	88.8
NC(N)=N/N=C/c1cn(-c2ccccc2)nc1-c1cccs1	40.9
C=CCN1CC[C@]23c4c5ccc(O)c4O[C@H]2C(=O)CC[C@@]3(O)[C@H]1C5	14.8
Nc1cc2nc3ccccc3nc2cc1N	62.4
CCCCn1c(N)c(C(=O)NCc2cccs2)c2nc3ccccc3nc21	85.0
COC(=O)C(O)(c1c(C)[nH]n(-c2ccccc2)c1=O)C(F)(F)F (centres undefined)	78.6
CCC(C)N1C(=O)NC(=O)C2(Cc3c(ccc4ccccc34)N(C)C2)C1=O (centres undefined)	64.8
Cn1c(=O)[nH]c2nncnc2c1=O	68.1
CCCCNC(=O)c1c(N)n(Cc2ccc3c(c2)OCO3)c2nc3ccccc3nc12	95.4
CCOC(=O)c1cc(CC)sc1/N=C/c1c(O)[nH]c(=S)[nH]c1=O	-199.8*	Rh110 act interf=-133.3*;Apaf-1 act conf=4.7
COc1cc(C(c2c(C)[nH]n(-c3ccccc3)c2=O)c2c(C)[nH]n(-c3ccccc3)c2=O)cc(OC)c1OC	91.8
Nc1c(C(=O)NCc2ccco2)c2nc3ccccc3nc2n1CCN1CCOCC1	44.2
COCCCn1c(N)c(C(=O)NCCC(C)C)c2nc3ccccc3nc21	90.6
COC(=O)C(Cc1ccc(N(CCCl)CCCl)cc1)N=Cc1ccccc1O (centres undefined)	-62.9*
CCCCn1c(NC(=O)c2ccco2)c(C(=O)OCC)c2nc3ccccc3nc21	82.6
COC(=O)C1=C(c2ccc(OCc3ccccc3)cc2)C[C@@H]2CC[C@H]1N2C(=O)NC1CCN(Cc2ccccc2)CC1	57.7
CC(C)C[C@H]1C(=O)N2CCCC2[C@]2(O)O[C@](NC(=O)[C@@H]3C=C4c5cccc6[nH]cc(c56)CC4N(C)C3)(C(C)C)C(=O)N12 (some centres undefined)	86.8
CCN1/C(=C\C=C\C2=[N+](CC)c3ccccc3C2(C)C)C(C)(C)c2ccccc21	56.4
O=C(c1ccc2nc(-c3ccco3)c(-c3ccco3)nc2c1)N1CCC2(CC1)OCCO2	56.4
O=c1[nH]c2ccccc2n1CCCN1CCC(n2c(=O)[nH]c3cc(Cl)ccc32)CC1	-41.4*	Rh110 act interf=3.8;Apaf-1 act conf=3.8
COc1ccccc1CCNCc1cc2c(cc1[N+](=O)[O-])OCO2	-192.1*	Rh110 act interf=5.3;Apaf-1 act conf=12.8
Brc1ccc(Oc2ccc(Br)cc2Br)c(Br)c1	-139.5*	Rh110 act interf=12.0;Apaf-1 act conf=6.8
COc1ccc(C(=O)Cn2c(NCCCl)nc3ccccc32)cc1	-330.6*	Rh110 act interf=2.2;Apaf-1 act conf=11.8
CCCCCn1c(N)c(C(=O)NCc2cccs2)c2nc3ccccc3nc21	69.8
SMILES	Apaf1 activ	others
Cc1ccc(-n2c(C)nc3ccccc3c2=O)c(C)c1	-76.5*	Rh110 act interf=8.5;Apaf-1 act conf=9.0
CCCCCCn1c(N)c(C(=O)NCCN2CCOCC2)c2nc3ccccc3nc21	51.8
COc1cc2c(cc1O)C[C@H]1NCCc3cc4c(c-2c31)OCO4	71.0
CCn1nc(/C=C/c2ccccc2)nc2c(=O)n(C)c(=O)nc1-2	98.8
COc1ccc(Cn2c(N)c(C(=O)NCc3ccco3)c3nc4ccccc4nc32)cc1	66.9
O=[N+]([O-])c1ccc(NC2CCN(Cc3ccccc3)CC2)c2ccncc12	74.2
Nc1c(C(=O)NCc2ccco2)c2nc3ccccc3nc2n1Cc1ccc(F)cc1	89.3
O=[N+]([O-])c1ccc(NC2CCCC2)c2ccncc12	41.9
O=[N+]([O-])c1ccccc1-c1cc(-c2ccccc2)cc(-c2ccccc2)[n+]1Cc1ccccc1Cl	52.8
CC(C)OCCCNC(=O)c1c(N)n(CC2CCCO2)c2nc3ccccc3nc12 (centres undefined)	93.9
CCCCn1c(NS(=O)(=O)c2ccc(C)cc2)c(C(=O)OCC)c2nc3ccccc3nc21	90.3
Cc1cc(/C=C2/C(=O)NC(=O)N(Cc3ccco3)C2=O)c(C)n1-c1ccccc1	-52.9*	Rh110 act interf=-4.2;Apaf-1 act conf=13.9
c1ccc2c(c1)CSc1ccccc1C2C1=NCCN1 (centres undefined)	-228.3*	Rh110 act interf=12.2;Apaf-1 act conf=11.9
O=C1C=Cc2ccccc2C1=O	61.8
O=C1NC(=O)C(=Cc2ccc(Oc3ccc([N+](=O)[O-])cc3)cc2)C(=O)N1	42.8
CC(C)CCn1c(N)c(C(=O)OCC2CCCO2)c2nc3ccccc3nc21 (centres undefined)	41.3
COc1cc2c(cc1OC)-c1c3c(cc4c1[C@@H](C2)N(C)CC4)OCO3	97.5
Nc1c(C(=O)NCCCc2ccccc2)c2nc3ccccc3nc2n1Cc1cccs1	83.8
NC(Cc1cc(O)c(O)cc1O)C(=O)O (centres undefined)	84.1
O=C1NC(=O)N(c2ccc(Cl)cc2)C(=O)/C1=C/c1coc2ccc(O)cc2c1=O	-40.9*	Rh110 act interf=0.0;Apaf-1 act conf=17.4
ClC1C(Cl)C(Cl)C(Cl)C(Cl)C1Cl (centres undefined)	-1.7
CC(C)[C@H]1C(=O)N2CCC[C@H]2[C@]2(O)O[C@](NC(=O)[C@@H]3C=C4c5cccc6[nH]cc(c56)C[C@H]4N(C)C3)(C(C)C)C(=O)N12	94.8
CCCCN1C(=N)C(CC)(CC)C(=O)NC1=O	-42.5*	Rh110 act interf=4.4;Apaf-1 act conf=8.1
CCCNC(=O)c1c(N)n(CC2CCCO2)c2nc3ccccc3nc12 (centres undefined)	92.6
CC(=O)OCC[N+](C)(C)C	-3.3
COCC(C)OC(=O)c1c(N)n(Cc2ccco2)c2nc3ccccc3nc12 (centres undefined)	60.7
Clc1ccc(C[n+]2c(-c3ccccc3)cc(-c3ccccc3)cc2-c2ccccc2)cc1	52.2
CCC(COC(=O)c1cc(OC)c(OC)c(OC)c1)(c1ccccc1)N(C)C (centres undefined)	12.3
COc1cc2c(cc1OC)-c1c(OC)c(OC)cc3c1C(C2)N(C)CC3 (centres undefined)	95.1
CCCCOCCCn1c(N)c(C(=O)OCCOC)c2nc3ccccc3nc21	65.9
